Measurements as given in publication PMC9804870 (Clinical Pharmacology in Drug Development, 2022).

Columns and labels:
[1] = test system: BTK; details: cited from earlier work
[2] = high permeability, low solubility; reduced solubility at higher pH; cited from earlier work
[3] = dose range of 75–250 mg; dose‐proportional; cited from earlier work
[4] = Study 1; format: in vivo; details: human, plasma, oral, 100 mg
In short: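 Healthy subjects, four-sequence crossover: 100 mg tablet or capsule fasted (>10 h). Period 3: tablet 30 min after high-fat meal (800–1000 calories), or fasted 2 h after 20 mg PPI following PPI 20 mg BID days −3 to −1. Plasma sampled predose to 24 h. Parent and metabolite by LC-MS/MS (1–1000, 5–5000 ng/mL). t½ noncompartmental (linear up log down).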

[5] = test system: CYP3A; details: has been reported; ref not given; cited from earlier work
[6] = test system: gastric pH; details: cited from earlier work

## CC#CC(=O)NCCCC(=O)c1nc(-c2ccc(C(=O)Nc3ccccn3)cc2)c2c(N)nccn12 [ACP‐5862]
[1]
  Potency with respect to BTK inhibition, less than acalabrutinib: 50%

## CC#CC(=O)N1CCC[C@H]1c1nc(-c2ccc(C(=O)Nc3ccccn3)cc2)c2c(N)nccn12 [Acalabrutinib]
[2]
  Biopharmaceutical Classification System class: class II
[3]
  Dose linearity of pharmacokinetics: linear pharmacokinetics
[4]
  half-life: 2 to 3 h

## COCCCOc1ccnc(C[S+]([O-])c2nc3ccccc3[nH]2)c1C (stereo not shown) [Rabeprazole]
[5]
  CYP3A inhibition in vitro: weak inhibitor
[6]
  Time needed to achieve maximum suppression of gastric pH: 3 days

## COc1ccc2[nH]c([S+]([O-])Cc3ncc(C)c(OC)c3C)nc2c1 (stereo not shown) [omeprazole]
[6]
  Time needed to achieve maximum suppression of gastric pH: 5 days
